High-throughput results as filed in PubChem BioAssay.
rRNA inh HTS = reduced GFP signal of wild-type E. coli, primary screen, bacterial rRNA inhibitor project, GFP/RFP fluorescence, OD600, single point; GFP signal change (wild-type ribosome), % (test concentration not listed); AID 720706, 2013; E. coli WT GFP vs humanized-ribosome RFP mutants, 24 h; active compounds read low; DMSO median 0, no signal -100; actives 1.6% (n = 350,000);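 active means significant combined selectivity score with lowered wild-type GFP, culture density cut under 30%, mutant RFP and density less affected; inactive means any of these conditions unmet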
miR122 inh = miR-122 Renilla sensor signal increase in Huh7, primary screen, miR-122 inhibitor project, cell-based, single point, plate reader. Huh7 miR-122 Renilla luciferase sensor, 48 h; neutral wells = 0, positive control = 100. activation (reporter increase), % at 12.5 µM. actives 0.3% (n = 340,000);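 active means mean replicate activation score at least 90 and every replicate individually at or above 90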;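 further: higher luciferase means less miR-122 activity so hits act as miR-122 inhibitors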
Cneo AK release = Cryptococcus neoformans cell lysis inducers, primary screen, AK release luminescence, single concentration. lysis activity, % at 15 µM. AID 651654, 2012. C. neoformans lysis, adenylate kinase release luminescence, 4 h; normalised: neutral wells 0, clomiphene wells 100. actives 0.2% (n = 360,000);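 active means mean lysis activity across replicates of at least 80%, whatever share of replicates individually reach that level; inactive means mean lysis activity below 80%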
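Material – Cryptococcus neoformans yeast cells · Quantity – 5 × 10^6 yeast cells/mL · Buffer or medium – YPD medium · Compound – single dose · Timing – 4 h static compound exposure, 37 °C, read 1 h post-reagent · Signal – adenylate kinase release luminescence · Read-out basis – lysis from increased AK signal · Benchmarks – Clomiphene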
E-sel inducer = E-selectin induction in HUVECs, primary screen, imaging, HUVEC, immunofluorescence imaging, single point; P16581; normalized: neutral wells 0, TNF-alpha wells 100; activation, % at 7.58 µM; actives 0.37% (n = 260,000);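 active means mean E-selectin-positive cell signal at least 10% of the positive control, reached in at least 60% of replicates, without over 20% cell loss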
Target sequence (P16581 whole entry, looked up): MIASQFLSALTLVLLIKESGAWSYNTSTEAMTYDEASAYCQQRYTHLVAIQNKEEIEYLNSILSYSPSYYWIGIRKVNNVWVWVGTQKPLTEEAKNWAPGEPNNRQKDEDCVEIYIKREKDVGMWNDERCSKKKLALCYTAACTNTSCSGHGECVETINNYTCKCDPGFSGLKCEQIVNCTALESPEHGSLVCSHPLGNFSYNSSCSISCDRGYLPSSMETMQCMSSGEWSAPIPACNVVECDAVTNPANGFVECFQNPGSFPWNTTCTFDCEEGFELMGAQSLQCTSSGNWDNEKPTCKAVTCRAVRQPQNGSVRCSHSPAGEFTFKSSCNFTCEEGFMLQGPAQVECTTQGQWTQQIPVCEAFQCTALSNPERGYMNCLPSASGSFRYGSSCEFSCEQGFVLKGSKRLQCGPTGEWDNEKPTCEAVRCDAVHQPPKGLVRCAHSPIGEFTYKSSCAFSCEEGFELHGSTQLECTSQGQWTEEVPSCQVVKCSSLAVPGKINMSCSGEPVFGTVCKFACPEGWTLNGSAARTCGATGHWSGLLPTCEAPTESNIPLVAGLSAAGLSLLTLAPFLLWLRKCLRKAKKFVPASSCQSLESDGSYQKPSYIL
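Read-out: % PE-positive cells | Test system: HUVEC | Doses: One compound dose added by pin transfer | Buffer or medium: EGM-2 over gelatin coat | Signal: Immunofluorescence imaging | Benchmarks: TNF-alpha, DMSO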
DENV2 CPE rescue = inhibitors of DENV2 cytopathic effect, primary screen, cell-based, plate reader, single concentration; actives 1.7% (n = 350,000); AID 651640, 2012; CPE inhibition, % at 9.99 µM; DENV2-infected cells, cytopathic effect rescue; in the data active means CPE inhibition above about 20%, passing the limit was not always enough; tested in BHK-21 cells;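 further: 0% = median of neutral control wells and 100% = median of positive control wells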
Active calls of the source: *; ? = inconclusive; . = no result given; ! = not confirmed by another sample; [ ] = dose if it differs, or a comment. Only some compounds are listed: those with a hit (about 3.1% of all), similar ones and a draw of the others.

SMILES	rRNA inh HTS	miR122 inh	Cneo AK release	E-sel inducer	DENV2 CPE rescue
CCOC(=O)N1CCC(NC2CCCCCCC2)CC1	.	3	0	.	.
CCC(=O)N1C[C@@H](O)COC[C@H]2O[C@@H](CC(=O)NCc3ccccc3Cl)CC[C@@H]21	-2	-4[16.7 µM]	44	0	-3
Cc1ccc(C)c(-c2cc(C(=O)N/N=C/c3cccnc3)c3ccccc3n2)c1	-20*	-1	-1	.	-4
C[C@H](CO)N1C[C@H](C)[C@H](CN(C)S(=O)(=O)c2ccc(Cl)cc2)Oc2ccc(NC(=O)NC3CCCCC3)cc2C1=O	3	-8[16.7 µM]	60	436*	1
COc1ccc(S(=O)(=O)NCCSc2ccc(Cl)cc2)cc1OC	-38*	71	0	.	-8
O=C(Cc1ccccc1)N[C@H]1C=C[C@@H](CC(=O)N2CCOCC2)O[C@H]1CO	1	.	93*	0	53*
Cc1cc(C)cc(NC(=O)C2CCN(c3nccs3)CC2)c1	.	128*	0	.	.
CC(=O)N(C)C[C@@H]1Oc2ncc(C3=CCCC3)cc2C(=O)N([C@@H](C)CO)C[C@@H]1C	4	-2[16.7 µM]	-3	0	3
C[C@H]1CN([C@@H](C)CO)C(=O)c2cccc(NS(=O)(=O)c3ccc(Cl)cc3)c2O[C@@H]1CN(C)Cc1ccc(C(=O)Nc2ccccc2N)cc1	-1	.	.	-2	21*
COc1ccc(CCNC(=O)c2cc([N+](=O)[O-])ccc2N2CCOCC2)cc1	8	.	.	0	1
CC1(c2ccc3ccccc3c2)CCC(=O)O1 (stereo not drawn)	-4	.	.	0	22*
C[C@H](CO)N1C[C@H](C)[C@@H](CN(C)C(=O)C2CCCCC2)OCCCC[C@H](C)Oc2ccc(NS(=O)(=O)c3cn(C)cn3)cc2C1=O	1	3[16.7 µM]	0	0	8
C[C@@H]1CN([C@@H](C)CO)C(=O)c2cc(Br)cnc2O[C@@H]1CN(C)CC1CCCC1	-1	5[16.7 µM]	-6	1	7
CCc1cc2c(=O)[nH]c(-c3ccncc3)nc2s1	-13	.	.	-1	?
C=CCNC(=O)/C(C#N)=C/c1cn(-c2ccccc2)nc1-c1ccc(OC)c([N+](=O)[O-])c1	.	147*	1	.	.
Cc1c(/C=N/NC(=O)CNc2ccccc2)c2ccccn2c1C(=O)c1ccncc1	-20	.	.	.	35*
COCC(=O)Nc1ccc2c(c1)C(=O)N(C)[C@H]1CC[C@H](CC(=O)Nc3ccccc3OC)O[C@@H]1CO2	.	0[16.7 µM]	-13	.	?
CO[C@@H]1CN(C)C(=O)c2cc(NC(=O)CC(F)(F)F)ccc2OC[C@H](C)N(C(=O)C2CC2)C[C@H]1C	2	.	.	0	0
COCCNC(=O)C[C@H]1CC[C@H](NC(=O)NC2CCCC2)[C@@H](CO)O1	3	6[16.7 µM]	-1	0	-5
CO[C@@H]1CN(C)C(=O)c2ccc(NC(=O)Cc3ccccc3)cc2OC[C@H](C)NC[C@@H]1C	0	26[16.7 µM]	1	0	-2
COCC(=O)N(C)C[C@H]1Oc2ncc(-c3ccccc3F)cc2C(=O)N([C@@H](C)CO)C[C@H]1C	3	.	87*	0	.
CCNC(=O)C[C@@H]1C=C[C@H](NC(=O)NC2CCCCC2)[C@H](CO)O1	4	.	1	0	8
CN(C)c1ccc(CNc2nc(-c3ccccc3)nn2S(C)(=O)=O)cc1	-23*	3	1	.	3
O=C(CN1CCN(c2ccc(O)cc2)CC1)Nc1cc(S(=O)(=O)N2CCCCC2)ccc1Cl	-4	.	.	-2	6
COc1ccc(NC(=O)N(C)C[C@H]2Oc3ccc(NC(=O)NC(C)C)cc3C(=O)N([C@H](C)CO)C[C@H]2C)cc1	5	-2[16.7 µM]	0	0	34*
SMILES	rRNA inh HTS	miR122 inh	Cneo AK release	E-sel inducer	DENV2 CPE rescue
CN(C(=O)Nc1ccc(F)cc1)[C@H]1C[C@H]2c3[nH]c4ccccc4c3CCN2C(=O)[C@H]1CO	.	-4	0	.	44*
C[C@H]1CCCCO[C@H](CN(C)C)[C@@H](C)CN([C@@H](C)CO)C(=O)c2cc(NC(=O)c3ccncc3)ccc2O1	1	-4[16.7 µM]	1	1	?
Cc1onc(-c2ccccc2Cl)c1C(=O)N[C@@H](C)c1ccccc1	-21*	1	-1	0	3
CN(C)C(=O)[C@@H]1[C@@H](CO)[C@@H]2Cn3c(ccc(/C=C/c4ccccc4)c3=O)[C@@H]2N1CC1CC1	4	.	.	0	-2
CC(C)C[C@@H](CO)N1CCN(Cc2ccccc2)CCC1=O	.	-6	-6	0	.
COc1cccc(OC)c1-c1cnc(NC(C)=O)cn1	11	-1	0	0	24*
C[C@@H]1CCCCO[C@@H](CN(C)CC2CC2)[C@H](C)CN([C@H](C)CO)C(=O)c2cc(NC(=O)CCCN(C)C)ccc2O1	6	.	.	0	43*
COCC(=O)Nc1ccc(S(=O)(=O)NCCc2ccccc2)cc1	.	118*	-2	.	.
COC(=O)[C@@]1(Cc2ccc(F)cc2)[C@H]2c3cc(C(=O)N(C)C)n(Cc4ccc(OC(F)(F)F)cc4)c3C[C@H]2CN1C(=O)c1ccccc1	11	.	.	0	20*
Cc1ccccc1-c1ccc([C@H]2[C@H]3CN(C(=O)Nc4ccc(F)cc4)CC(=O)N3[C@H]2CO)cc1	-33	.	.	0	-6
O=C(NC[C@H]1[C@@H](c2ccccc2)[C@@H](CO)N1C(=O)C1CCC1)NC1CCCC1	-1	-7[16.7 µM]	97*	0	19
O=C(/C=C/c1ccc(OCc2cccc(Cl)c2)cc1)N1CCOCC1	-39	.	.	.	11
C[C@@H]1CN([C@@H](C)CO)C(=O)CCCn2nncc2CO[C@H]1CN(C)Cc1cccc2c1OCCCO2	7	-4	2	0	45*!
C[C@@H]1CN([C@H](C)CO)C(=O)c2ccccc2-c2ccccc2CO[C@@H]1CN(C)C(=O)Oc1ccccc1	-4	.	.	.	.
C[C@@H]1CCCCO[C@H](CN(C)Cc2ccncc2)[C@H](C)CN([C@@H](C)CO)C(=O)c2cc(NC(=O)CCCN(C)C)ccc2O1	5	-2[16.7 µM]	7	0	?
COc1ccc(OCC2c3cc(OC)c(OC)cc3CCN2C(=O)C(C)C)cc1 (stereo not drawn)	-24*	.	.	0	0
